Assay: Toxicity liver stage against HepG2, at 10uM
Assay type: cell-based
Parameters: test concentration 10 uM, cell line HepG2-A16-CD81EGFP
Settings: human, HepG2-A16-CD81EGFP cells; read-out: INHIBITION
Method in brief: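 Uninfected HepG2-A16-CD81EGFP cells, 3 × 10^3 per well, 1536-well, plated on prespotted compound at 10 μM final, parasite-free screening media added to match infected plates; puromycin 10 μM positive, DMSO 0.5% negative; run in parallel with 48 h PbLuc assay at 37 °C, 5% CO2; viability by CellTiter-Glo luminescence, normalized to controls.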
In the case of O=C(NCc1ccccn1)Nc1ccc2[nH]nnc2c1, the cytotoxicity at 10 µM is reported as 6.77%. With CC(C)(C)CN(CCC#N)C(=O)Cc1ccc(-n2cnnn2)cc1 the cytotoxicity at 10 µM was 1.18%. CN(C)c1ccc(NC(=O)NCc2ccc(Cl)s2)cn1 showed a cytotoxicity at 10 µM of 6.43%. Work on Cn1cnc2c1CCN(Cc1c(Cl)ccc3cccnc13)C2 yielded a cytotoxicity at 10 µM of 5.55%. Molecule CC(C)OCCCNC(=O)N(C)C(C)c1ccc(-n2cncn2)cc1 (stereo not given) has a cytotoxicity at 10 µM of 4.08%. CC(O)CN1CCN(CCOCC(F)(F)F)CC1 (stereo not given) gave a cytotoxicity at 10 µM of -3.51%. Molecule CC(=O)N(C)CC(=O)Nc1ccc(C)cc1OCc1ccccc1 has a cytotoxicity at 10 µM of 2.22%. In the case of CN1CCC(CNC(=O)c2cccc(NC(N)=O)c2)c2ccccc21 (stereo not given), the cytotoxicity at 10 µM is reported as 3.86%. Cc1sc(CNS(N)(=O)=O)nc1-c1ccc(Cl)cc1 gave a cytotoxicity at 10 µM of -7.45%. CS(=O)(=O)N1CCC(Nc2ccnc3ccc(Cl)cc23)CC1 showed a cytotoxicity at 10 µM of 54.3%. CSCC(=O)NS(=O)(=O)c1ccc(C#N)c(C(F)(F)F)c1 showed a cytotoxicity at 10 µM of 17.2%. COc1cc2ccn(CCS(C)(=O)=O)c(=O)c2cc1F gave a cytotoxicity at 10 µM of 18.5%. Molecule O=C(O)c1ccc(F)c(S(=O)(=O)Nc2c(F)cccc2-n2cccn2)c1 has a cytotoxicity at 10 µM of -5.59%. Work on NC(=O)C1CCN(C(=O)NCc2ccccc2Cn2cncn2)CC1 yielded a cytotoxicity at 10 µM of 3.98%. Molecule CNc1cc(N2CCCC2CNCc2ccccn2)ncn1 (stereo not given) has a cytotoxicity at 10 µM of 7.31%. With Cc1cc(C)n(C2CCCN(C(=O)c3ccc(F)cc3F)C2)n1 (stereo not given) the cytotoxicity at 10 µM was 0.743%. Molecule O=C(c1cccnc1)N1CCC2(CC1)CCN(Cc1ccccn1)C2=O has a cytotoxicity at 10 µM of 2.78%. With CC(C)c1nnc(CN2CCC3(CC2)Nc2ccccc2NC3=O)o1 the cytotoxicity at 10 µM was -1.48%. CCCN1CC2(CCN(C)CC2)CC1C(=O)NCCn1cccn1 (stereo not given) showed a cytotoxicity at 10 µM of -5.46%. Cc1ccccc1-n1cc(CNc2ncnc3c2CCNCC3)cn1 showed a cytotoxicity at 10 µM of 1.25%. In the case of CCSCC(C)NCc1cn2ccccc2n1 (stereo not given), the cytotoxicity at 10 µM is reported as -7.38%. Work on CS(=O)(=O)c1ccc(-c2cc(C3CC3)c(C#N)c(N)n2)cc1 yielded a cytotoxicity at 10 µM of -8.11%. Work on Cc1ccc(NC2CCCN(Cc3ccc(Cl)cc3)C2)nn1 (stereo not given) yielded a cytotoxicity at 10 µM of -5.98%. With c1ccc2oc(N3CCCC4(CCOC4)C3)nc2c1 (stereo not given) the cytotoxicity at 10 µM was -6.27%. CC(C)C(O)C(=O)N1CCC2(CC1)c1nc[nH]c1CCN2S(C)(=O)=O (stereo not given) showed a cytotoxicity at 10 µM of -0.232%. c1ccn2c(C3CCCN(c4ncnc5c4CCNC5)C3)nnc2c1 (stereo not given) gave a cytotoxicity at 10 µM of -7.94%. Molecule Cc1ccccc1CN1CCN(C(=O)CN2CCOC2=O)CC1 has a cytotoxicity at 10 µM of -8.03%. CC(C)[C@@H](N)C(=O)NCc1cccnc1N1CCc2ccccc2C1 gave a cytotoxicity at 10 µM of 11%. Work on COc1ccc(F)c(F)c1CN1CCN(CC(C)C)C(=O)C1C (stereo not given) yielded a cytotoxicity at 10 µM of -6.29%. CN(C)c1ccccc1C(=O)N1C[C@@H](CN2CCOCC2)[C@@H](CO)C1 gave a cytotoxicity at 10 µM of -4.09%. For CC(C)=CCN1CCC(c2nccn2Cc2cscn2)CC1, the cytotoxicity at 10 µM was -13%. For CC(C)c1n[nH]c(C2CN(C(=O)c3cc(C4CC4)[nH]n3)CCO2)n1 (stereo not given), the cytotoxicity at 10 µM was -5.95%. Cc1noc(C)c1C(=O)NCC(c1cccc(F)c1)N(C)C (stereo not given) showed a cytotoxicity at 10 µM of -13.1%. Molecule CCn1c(C)nnc1CN(C)C1CCN(CCOc2ccccc2)C1 (stereo not given) has a cytotoxicity at 10 µM of 0.796%. In the case of CCn1cc(CN2CCCN(C(=O)c3ccoc3C)CC2)cn1, the cytotoxicity at 10 µM is reported as -6.67%. Work on O=S(=O)(CCN1CCOC(Cn2cccn2)C1)C(F)(F)F (stereo not given) yielded a cytotoxicity at 10 µM of 3.78%. In the case of CCn1ccnc1CN1CCCN(C(=O)Cn2nc(C)cc2C)CC1, the cytotoxicity at 10 µM is reported as -0.505%. Cc1ccccc1NC(=O)c1cncc(C2CCNCC2)n1 showed a cytotoxicity at 10 µM of 1.54%. Work on CC(C)C[C@H](N)c1nnc(SCC(N)=O)o1 yielded a cytotoxicity at 10 µM of 4.95%. For CCOc1ccc(Br)cc1-c1cc(N)[nH]n1, the cytotoxicity at 10 µM was -2.97%. With Fc1ccc(C2(CNC3=NCCCN3)CCC2)cc1 the cytotoxicity at 10 µM was 7.2%. Work on O=C1NC(c2ccccc2)=N[C@@]12CC[C@@H]1CN(Cc3ccccc3)C[C@@H]12 yielded a cytotoxicity at 10 µM of -5.23%. For COC[C@]12COC[C@H]1CN(Cc1ccc3ccccc3n1)C2, the cytotoxicity at 10 µM was 11.9%. In the case of CN(C)C(=O)CN1CCC2(CCN(Cc3nccs3)CC2)C1=O, the cytotoxicity at 10 µM is reported as 1.31%. Work on O=S(=O)(C1CC1)N1CCO[C@H]2[C@H](Oc3cccnc3)CC[C@@H]21 yielded a cytotoxicity at 10 µM of -0.24%. Cc1n[nH]c2ncc(CNC3CCN(Cc4ccccn4)CC3)cc12 showed a cytotoxicity at 10 µM of 7.14%. Cc1noc(C)c1CN1CCN(C)c2ncccc2C1 showed a cytotoxicity at 10 µM of -77%. Cc1ccc(CNC(=O)c2nc3c(o2)CN(C(=O)c2cccnc2)C3)o1 gave a cytotoxicity at 10 µM of 0.109%. Cc1nc(CN2C[C@@H]3CN(C(=O)C4(C#N)CC4)C[C@@H]3C2=O)cs1 gave a cytotoxicity at 10 µM of -70.7%. In the case of CN(Cc1cccnc1)C1CC2(CCN(c3ncccn3)CC2)C1, the cytotoxicity at 10 µM is reported as -3.31%. With CCOC[C@@H]1CC[C@H]2[C@H](CCN2Cc2c(C)noc2C)O1 the cytotoxicity at 10 µM was 10.5%. Molecule Oc1cccc(CN2C[C@@H]3CC[C@H]2CN(Cc2ccncc2)C3)c1 has a cytotoxicity at 10 µM of -131%. Work on COCCC(=O)N1C[C@@H]2CC[C@H]1CN(C1Cc3ccccc3C1)C2 yielded a cytotoxicity at 10 µM of -7.43%. COc1ncccc1CN1CCC2[C@H]1CCN2CCN(C)C (stereo not given in full) gave a cytotoxicity at 10 µM of 2.77%. Molecule Cc1cc(C(=O)NC2CCC3(CCC(=O)N3)CC2)no1 (stereo not given) has a cytotoxicity at 10 µM of 4.23%.

— ChEMBL document CHEMBL4513216, “Probing the Open Global Health Chemical Diversity Library for Multistage-Active Starting Points for Next-Generation Antimalarials” (ACS Infect Dis, 2020)
